# Measurements from ChEMBL document CHEMBL3352666, “Human Toll-like receptor 8-selective agonistic activities in 1-alkyl-1H-benzimidazol-2-amines” (J Med Chem, 2014).
# Calls of active or inactive are those of the source. The calls are words filed in the database; no cut-off is given here.
# Experiments:
# Type in all cases: cell-based
# [1] = molecular target: Toll-like receptor 2 (Homo sapiens) (UniProt O60603); test: Agonist activity at human TLR2 stably expressed in HEK293 cells co-expressing secreted alkaline phosphatase assessed as NF-kappaB induction by liquid handler-assisted reporter gene assay
# Toll-like receptor 2 (Homo sapiens), sequence (O60603 whole entry): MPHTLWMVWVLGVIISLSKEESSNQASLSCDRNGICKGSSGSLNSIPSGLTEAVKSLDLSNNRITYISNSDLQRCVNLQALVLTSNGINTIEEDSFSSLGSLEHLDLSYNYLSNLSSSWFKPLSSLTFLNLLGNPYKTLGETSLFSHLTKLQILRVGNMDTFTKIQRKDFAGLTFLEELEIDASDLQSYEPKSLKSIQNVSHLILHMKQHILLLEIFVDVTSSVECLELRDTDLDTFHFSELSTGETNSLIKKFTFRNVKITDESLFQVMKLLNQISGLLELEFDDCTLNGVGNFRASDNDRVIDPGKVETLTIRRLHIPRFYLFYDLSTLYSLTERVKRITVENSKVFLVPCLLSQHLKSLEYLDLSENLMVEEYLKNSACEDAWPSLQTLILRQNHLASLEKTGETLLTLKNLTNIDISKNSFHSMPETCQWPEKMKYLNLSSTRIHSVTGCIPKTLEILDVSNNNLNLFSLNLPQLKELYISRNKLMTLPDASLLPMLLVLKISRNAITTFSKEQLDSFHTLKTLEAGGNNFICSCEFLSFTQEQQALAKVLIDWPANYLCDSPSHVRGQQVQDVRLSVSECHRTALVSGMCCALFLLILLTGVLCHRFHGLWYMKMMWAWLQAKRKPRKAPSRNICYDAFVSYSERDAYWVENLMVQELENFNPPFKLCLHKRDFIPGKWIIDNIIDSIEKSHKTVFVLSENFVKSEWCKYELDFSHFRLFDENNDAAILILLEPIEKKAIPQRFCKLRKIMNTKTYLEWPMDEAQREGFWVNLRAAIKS
# Method in brief: (§1)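 HEK293 reporter cells stably co-transfected with the respective human TLR or NOD receptor plus NF-κB/AP-1-driven secreted alkaline phosphatase, kept in selection medium. About 10^5 cells/ml were incubated with graded concentrations of test compound in 384-well format. Supernatant sAP was read colorimetrically at 620 nm with an alkaline phosphatase-specific chromogen in detection medium.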
# [2] = molecular target: Toll-like receptor 3 (Homo sapiens) (UniProt O15455); test: Agonist activity at human TLR3 stably expressed in HEK293 cells co-expressing secreted alkaline phosphatase assessed as NF-kappaB induction by liquid handler-assisted reporter gene assay; method in brief: as §1
# Toll-like receptor 3 (Homo sapiens), sequence (O15455 whole entry): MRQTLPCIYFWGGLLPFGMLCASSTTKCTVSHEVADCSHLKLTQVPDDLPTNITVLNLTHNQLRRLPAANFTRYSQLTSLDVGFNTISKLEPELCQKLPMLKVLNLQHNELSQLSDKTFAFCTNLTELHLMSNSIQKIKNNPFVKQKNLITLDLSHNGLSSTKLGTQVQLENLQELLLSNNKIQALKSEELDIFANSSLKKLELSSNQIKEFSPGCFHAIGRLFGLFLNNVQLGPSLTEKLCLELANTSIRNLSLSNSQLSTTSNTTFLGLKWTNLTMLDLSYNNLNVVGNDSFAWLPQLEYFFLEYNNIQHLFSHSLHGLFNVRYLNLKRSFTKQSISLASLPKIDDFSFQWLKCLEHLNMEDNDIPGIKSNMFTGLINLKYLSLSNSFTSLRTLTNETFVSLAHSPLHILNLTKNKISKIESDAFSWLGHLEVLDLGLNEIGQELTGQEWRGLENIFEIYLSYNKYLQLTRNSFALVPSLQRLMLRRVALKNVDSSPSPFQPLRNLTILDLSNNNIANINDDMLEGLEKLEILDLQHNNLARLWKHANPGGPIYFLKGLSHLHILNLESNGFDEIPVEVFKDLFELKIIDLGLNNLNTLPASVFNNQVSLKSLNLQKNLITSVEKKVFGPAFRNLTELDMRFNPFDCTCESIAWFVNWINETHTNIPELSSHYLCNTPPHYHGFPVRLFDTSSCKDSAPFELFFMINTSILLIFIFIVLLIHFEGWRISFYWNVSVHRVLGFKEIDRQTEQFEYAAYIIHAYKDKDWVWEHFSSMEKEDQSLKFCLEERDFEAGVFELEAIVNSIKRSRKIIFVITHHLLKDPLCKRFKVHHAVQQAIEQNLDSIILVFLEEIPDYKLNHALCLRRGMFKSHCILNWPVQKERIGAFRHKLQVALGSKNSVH
# [3] = molecular target: Toll-like receptor 4 (Homo sapiens) (UniProt O00206); test: Agonist activity at human TLR4 stably expressed in HEK293 cells co-expressing secreted alkaline phosphatase assessed as NF-kappaB induction by liquid handler-assisted reporter gene assay; method in brief: as §1
# Toll-like receptor 4 (Homo sapiens), sequence (O00206 whole entry): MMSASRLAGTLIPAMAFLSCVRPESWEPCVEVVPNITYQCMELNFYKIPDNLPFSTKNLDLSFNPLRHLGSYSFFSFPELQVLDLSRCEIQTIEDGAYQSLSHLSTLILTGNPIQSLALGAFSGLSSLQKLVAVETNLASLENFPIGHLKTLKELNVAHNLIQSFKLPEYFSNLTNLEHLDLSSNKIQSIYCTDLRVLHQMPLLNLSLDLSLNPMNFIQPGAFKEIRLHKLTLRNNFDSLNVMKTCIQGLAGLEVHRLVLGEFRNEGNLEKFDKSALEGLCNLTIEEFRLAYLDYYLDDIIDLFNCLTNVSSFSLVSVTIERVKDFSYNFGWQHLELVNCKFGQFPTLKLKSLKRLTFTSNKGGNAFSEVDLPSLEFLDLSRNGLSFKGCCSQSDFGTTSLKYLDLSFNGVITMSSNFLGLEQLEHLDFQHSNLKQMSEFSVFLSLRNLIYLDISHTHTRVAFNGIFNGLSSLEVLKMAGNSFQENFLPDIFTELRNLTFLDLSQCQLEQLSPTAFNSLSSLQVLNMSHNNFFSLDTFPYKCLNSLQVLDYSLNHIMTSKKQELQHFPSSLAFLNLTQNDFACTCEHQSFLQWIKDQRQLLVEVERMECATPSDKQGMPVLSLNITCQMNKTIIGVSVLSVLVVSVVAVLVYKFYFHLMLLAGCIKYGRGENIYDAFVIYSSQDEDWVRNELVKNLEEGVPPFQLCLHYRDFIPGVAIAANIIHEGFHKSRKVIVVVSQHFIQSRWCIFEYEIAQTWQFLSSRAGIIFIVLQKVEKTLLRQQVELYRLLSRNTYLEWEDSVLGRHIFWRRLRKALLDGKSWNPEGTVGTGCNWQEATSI
# [4] = molecular target: Toll-like receptor 5 (Homo sapiens) (UniProt O60602); test: Agonist activity at human TLR5 stably expressed in HEK293 cells co-expressing secreted alkaline phosphatase assessed as NF-kappaB induction by liquid handler-assisted reporter gene assay; method in brief: as §1
# Toll-like receptor 5 (Homo sapiens), sequence (O60602 whole entry): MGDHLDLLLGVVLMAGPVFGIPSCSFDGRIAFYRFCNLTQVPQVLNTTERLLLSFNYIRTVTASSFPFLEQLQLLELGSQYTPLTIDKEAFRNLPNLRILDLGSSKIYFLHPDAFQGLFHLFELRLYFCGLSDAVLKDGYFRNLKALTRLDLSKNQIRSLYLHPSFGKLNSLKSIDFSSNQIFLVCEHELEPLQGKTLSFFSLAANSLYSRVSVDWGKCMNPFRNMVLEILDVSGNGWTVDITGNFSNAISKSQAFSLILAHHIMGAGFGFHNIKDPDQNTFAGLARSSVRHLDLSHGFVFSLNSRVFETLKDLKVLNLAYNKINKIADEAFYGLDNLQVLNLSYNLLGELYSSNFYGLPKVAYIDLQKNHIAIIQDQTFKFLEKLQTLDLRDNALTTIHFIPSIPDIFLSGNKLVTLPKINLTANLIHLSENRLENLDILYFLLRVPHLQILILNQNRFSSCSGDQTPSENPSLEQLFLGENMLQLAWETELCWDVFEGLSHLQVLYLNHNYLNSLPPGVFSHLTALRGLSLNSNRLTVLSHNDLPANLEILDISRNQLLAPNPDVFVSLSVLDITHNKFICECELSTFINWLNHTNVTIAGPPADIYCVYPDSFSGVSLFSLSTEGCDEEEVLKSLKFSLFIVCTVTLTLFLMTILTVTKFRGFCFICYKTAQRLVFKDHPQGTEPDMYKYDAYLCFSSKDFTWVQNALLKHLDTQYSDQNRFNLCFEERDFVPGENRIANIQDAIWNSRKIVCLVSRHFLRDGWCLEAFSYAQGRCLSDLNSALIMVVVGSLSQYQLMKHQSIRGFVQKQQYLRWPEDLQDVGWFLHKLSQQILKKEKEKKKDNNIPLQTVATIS
# [5] = molecular target: T1, Toll-like receptor 7 (Homo sapiens) (UniProt Q9NYK1); test: Agonist activity at human TLR7 stably expressed in HEK293 cells co-expressing secreted alkaline phosphatase assessed as NF-kappaB induction by liquid handler-assisted reporter gene assay; method in brief: as §1
# T1 sequence (whole entry): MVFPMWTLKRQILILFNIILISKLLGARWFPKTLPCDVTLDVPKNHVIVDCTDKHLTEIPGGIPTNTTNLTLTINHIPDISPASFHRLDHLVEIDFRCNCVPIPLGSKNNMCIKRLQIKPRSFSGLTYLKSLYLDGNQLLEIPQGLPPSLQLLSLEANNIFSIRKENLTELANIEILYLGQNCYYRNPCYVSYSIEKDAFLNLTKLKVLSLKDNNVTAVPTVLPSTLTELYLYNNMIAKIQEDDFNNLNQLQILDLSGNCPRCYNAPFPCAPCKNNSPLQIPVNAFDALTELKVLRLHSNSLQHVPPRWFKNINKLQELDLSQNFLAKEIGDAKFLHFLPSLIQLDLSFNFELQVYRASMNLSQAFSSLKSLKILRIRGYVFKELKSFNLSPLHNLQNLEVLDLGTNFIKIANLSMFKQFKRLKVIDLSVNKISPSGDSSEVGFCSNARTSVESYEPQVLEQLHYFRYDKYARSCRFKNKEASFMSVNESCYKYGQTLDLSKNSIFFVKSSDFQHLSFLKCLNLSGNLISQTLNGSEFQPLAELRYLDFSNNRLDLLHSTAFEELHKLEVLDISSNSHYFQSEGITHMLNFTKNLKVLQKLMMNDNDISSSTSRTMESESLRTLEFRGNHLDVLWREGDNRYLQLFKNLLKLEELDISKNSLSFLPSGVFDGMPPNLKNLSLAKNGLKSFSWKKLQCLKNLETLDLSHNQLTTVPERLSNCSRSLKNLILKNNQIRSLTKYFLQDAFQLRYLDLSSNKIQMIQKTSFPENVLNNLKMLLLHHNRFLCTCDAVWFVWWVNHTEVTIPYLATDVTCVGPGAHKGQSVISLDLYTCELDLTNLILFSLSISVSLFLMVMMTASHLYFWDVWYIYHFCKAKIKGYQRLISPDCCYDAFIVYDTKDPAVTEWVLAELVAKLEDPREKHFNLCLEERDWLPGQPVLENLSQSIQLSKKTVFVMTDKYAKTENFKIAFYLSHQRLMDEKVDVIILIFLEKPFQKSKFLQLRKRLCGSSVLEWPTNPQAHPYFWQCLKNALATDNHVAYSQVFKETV
# [6] = molecular target: T2, Toll-like receptor 9 (Homo sapiens) (UniProt Q9NR96); test: Agonist activity at human TLR9 stably expressed in HEK293 cells co-expressing secreted alkaline phosphatase assessed as NF-kappaB induction by liquid handler-assisted reporter gene assay; method in brief: as §1
# T2 sequence (whole entry): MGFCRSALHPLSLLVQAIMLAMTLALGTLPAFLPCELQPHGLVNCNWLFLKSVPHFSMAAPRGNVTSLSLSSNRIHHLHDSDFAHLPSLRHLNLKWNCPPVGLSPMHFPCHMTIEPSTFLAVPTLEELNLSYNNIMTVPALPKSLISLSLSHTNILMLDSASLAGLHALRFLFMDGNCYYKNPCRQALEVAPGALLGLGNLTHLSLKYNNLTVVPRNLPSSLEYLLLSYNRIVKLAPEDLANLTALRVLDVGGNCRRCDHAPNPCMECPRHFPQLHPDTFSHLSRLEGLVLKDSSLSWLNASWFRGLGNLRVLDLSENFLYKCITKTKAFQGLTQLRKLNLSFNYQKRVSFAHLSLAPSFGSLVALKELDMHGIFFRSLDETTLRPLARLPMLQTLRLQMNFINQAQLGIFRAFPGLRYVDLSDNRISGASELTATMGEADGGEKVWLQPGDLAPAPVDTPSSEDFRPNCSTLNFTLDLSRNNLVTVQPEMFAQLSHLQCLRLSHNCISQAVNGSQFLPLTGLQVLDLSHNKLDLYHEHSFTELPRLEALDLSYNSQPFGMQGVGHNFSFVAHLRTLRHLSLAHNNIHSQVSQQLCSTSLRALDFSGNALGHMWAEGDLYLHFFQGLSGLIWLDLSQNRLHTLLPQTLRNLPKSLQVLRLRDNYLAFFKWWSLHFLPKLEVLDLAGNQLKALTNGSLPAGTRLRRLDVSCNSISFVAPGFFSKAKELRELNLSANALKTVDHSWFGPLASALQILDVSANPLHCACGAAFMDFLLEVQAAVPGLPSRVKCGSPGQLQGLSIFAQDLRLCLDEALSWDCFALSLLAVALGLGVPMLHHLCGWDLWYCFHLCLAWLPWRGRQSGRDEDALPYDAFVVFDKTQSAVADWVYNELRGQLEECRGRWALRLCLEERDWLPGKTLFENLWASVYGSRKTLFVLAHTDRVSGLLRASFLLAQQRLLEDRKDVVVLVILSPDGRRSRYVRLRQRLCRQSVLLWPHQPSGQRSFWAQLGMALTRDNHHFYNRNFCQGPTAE
# [7] = molecular target: T3, Nucleotide-binding oligomerization domain-containing protein 1 (Homo sapiens) (UniProt Q9Y239); test: Agonist activity at human NOD1 stably expressed in HEK293 cells co-expressing secreted alkaline phosphatase assessed as NF-kappaB induction by liquid handler-assisted reporter gene assay; method in brief: as §1
# T3 sequence (whole entry): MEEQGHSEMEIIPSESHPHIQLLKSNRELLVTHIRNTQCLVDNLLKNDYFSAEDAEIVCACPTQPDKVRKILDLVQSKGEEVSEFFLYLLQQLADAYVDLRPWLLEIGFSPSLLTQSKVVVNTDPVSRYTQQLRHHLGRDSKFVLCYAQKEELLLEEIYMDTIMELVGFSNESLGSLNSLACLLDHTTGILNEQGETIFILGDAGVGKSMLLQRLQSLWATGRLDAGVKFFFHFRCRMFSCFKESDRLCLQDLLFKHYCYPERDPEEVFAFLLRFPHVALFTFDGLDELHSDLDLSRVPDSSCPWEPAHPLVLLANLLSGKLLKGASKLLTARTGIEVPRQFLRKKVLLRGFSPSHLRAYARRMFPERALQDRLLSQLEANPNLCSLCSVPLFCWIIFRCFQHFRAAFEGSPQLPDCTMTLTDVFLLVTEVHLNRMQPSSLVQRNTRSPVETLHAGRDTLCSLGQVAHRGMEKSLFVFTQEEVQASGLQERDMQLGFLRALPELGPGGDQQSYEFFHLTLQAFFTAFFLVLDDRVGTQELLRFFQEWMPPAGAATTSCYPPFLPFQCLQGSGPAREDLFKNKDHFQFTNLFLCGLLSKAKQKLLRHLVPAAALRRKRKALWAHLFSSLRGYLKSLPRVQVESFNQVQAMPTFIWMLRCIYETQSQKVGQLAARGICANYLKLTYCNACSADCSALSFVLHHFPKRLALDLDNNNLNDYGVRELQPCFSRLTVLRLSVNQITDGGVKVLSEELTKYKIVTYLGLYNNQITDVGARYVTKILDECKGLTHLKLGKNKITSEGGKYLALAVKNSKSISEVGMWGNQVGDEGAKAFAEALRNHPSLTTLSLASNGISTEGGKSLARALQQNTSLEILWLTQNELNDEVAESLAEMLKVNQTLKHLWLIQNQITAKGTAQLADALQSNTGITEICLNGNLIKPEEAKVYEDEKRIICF
# [8] = molecular target: Nucleotide-binding oligomerization domain-containing protein 2 (Homo sapiens, UniProt Q9HC29); test: Agonist activity at human NOD2 stably expressed in HEK293 cells co-expressing secreted alkaline phosphatase assessed as NF-kappaB induction by liquid handler-assisted reporter gene assay; method in brief: as §1
# Nucleotide-binding oligomerization domain-containing protein 2, sequence (Q9HC29 whole entry, the tested form may be a part): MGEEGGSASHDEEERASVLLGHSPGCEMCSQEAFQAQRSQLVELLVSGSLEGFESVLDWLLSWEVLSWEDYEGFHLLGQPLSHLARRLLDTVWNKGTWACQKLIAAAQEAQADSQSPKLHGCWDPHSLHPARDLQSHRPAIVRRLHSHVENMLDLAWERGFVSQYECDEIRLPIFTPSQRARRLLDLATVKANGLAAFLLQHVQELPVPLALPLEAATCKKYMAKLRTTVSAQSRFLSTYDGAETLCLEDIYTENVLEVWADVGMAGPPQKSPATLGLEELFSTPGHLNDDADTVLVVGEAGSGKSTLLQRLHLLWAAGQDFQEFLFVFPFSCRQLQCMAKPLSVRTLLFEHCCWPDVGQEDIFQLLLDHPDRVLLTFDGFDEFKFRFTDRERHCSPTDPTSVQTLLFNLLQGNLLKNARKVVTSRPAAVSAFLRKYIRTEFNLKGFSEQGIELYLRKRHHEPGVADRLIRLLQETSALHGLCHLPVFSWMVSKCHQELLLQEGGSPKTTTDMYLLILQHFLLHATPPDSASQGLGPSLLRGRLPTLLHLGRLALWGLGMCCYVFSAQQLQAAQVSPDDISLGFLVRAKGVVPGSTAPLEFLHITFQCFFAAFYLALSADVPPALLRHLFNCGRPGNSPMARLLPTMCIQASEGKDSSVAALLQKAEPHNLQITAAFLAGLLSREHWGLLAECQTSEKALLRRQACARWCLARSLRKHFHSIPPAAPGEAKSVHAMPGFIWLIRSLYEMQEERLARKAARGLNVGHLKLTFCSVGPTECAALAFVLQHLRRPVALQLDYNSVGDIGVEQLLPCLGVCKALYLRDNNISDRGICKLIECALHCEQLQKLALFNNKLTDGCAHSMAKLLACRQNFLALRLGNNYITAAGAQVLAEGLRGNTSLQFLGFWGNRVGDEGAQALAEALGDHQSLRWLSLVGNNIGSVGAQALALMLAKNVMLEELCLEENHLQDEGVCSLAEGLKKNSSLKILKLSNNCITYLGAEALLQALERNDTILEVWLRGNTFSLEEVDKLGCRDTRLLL
Activity [1],Activity [2],Activity [3],Activity [4],Activity [5],Activity [6],Activity [7],Activity [8],SMILES
inactive,inactive,inactive,inactive,inactive,inactive,inactive,inactive,CCCCCn1c(N)nc2cccc(C)c21
inactive,inactive,inactive,inactive,inactive,inactive,inactive,inactive,CCCCCn1c(N)nc2cc(C)ccc21
inactive,inactive,inactive,inactive,inactive,inactive,inactive,inactive,CCCCCn1c(N)nc2c(N)cccc21
inactive,inactive,inactive,inactive,inactive,inactive,inactive,inactive,CCCCCn1c(N)nc2ccc(C)cc21
inactive,inactive,inactive,inactive,inactive,inactive,inactive,inactive,CCCCCn1c(N)nc2ccccc21
inactive,inactive,inactive,inactive,inactive,inactive,inactive,inactive,CCCCCn1c(N)nc2c(OC)cccc21
inactive,inactive,inactive,inactive,inactive,inactive,inactive,inactive,CCCCCCn1c(N)nc2ccccc21

# The remaining lines, values behind:
SMILES,Activity [1],Activity [2],Activity [3],Activity [4],Activity [5],Activity [6],Activity [7],Activity [8]
CCCCCn1c(N)nc2c(O)cccc21,inactive,inactive,inactive,inactive,inactive,inactive,inactive,inactive
CCCCCn1c(N)nc2c(CC)cccc21,inactive,inactive,inactive,inactive,inactive,inactive,inactive,inactive
CCCCCn1c(N)nc2c(N(C)C)cccc21,inactive,inactive,inactive,inactive,inactive,inactive,inactive,inactive
CCCCn1c(N)nc2ccccc21,inactive,inactive,inactive,inactive,inactive,inactive,inactive,inactive
CCCCCn1c(N)nc2c3ccccc3ccc21,inactive,inactive,inactive,inactive,inactive,inactive,inactive,inactive
